Assay results taken from ChEMBL document CHEMBL1149254, “The discovery of orally active triaminotriazine aniline amides as inhibitors of p38 MAP kinase” (J Med Chem, 2004).

What was measured:
[1] = target: Mitogen-activated protein kinase 14 (Homo sapiens, UniProt Q16539); assay: Inhibition of human p38-alpha expressed in Escherichia coli
[2] = test system: THP-1; assay: Inhibition of LPS-induced TNFalpha production in human THP1 cells by ELISA; assay type: functional, cell-based
Method in brief: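 THP-1 cells grown in RPMI 1640 with 10% FBS, 40000 cells/well. Compound or vehicle was added (1% DMSO final), then LPS at 1 μg/mL final. Cells were incubated overnight at 37 °C, 5% CO2. TNF in the supernatant was measured by sandwich ELISA: anti-human TNF capture, biotinylated polyclonal detection, streptavidin-peroxidase read-out.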

Mitogen-activated protein kinase 14, sequence (Q16539 whole entry): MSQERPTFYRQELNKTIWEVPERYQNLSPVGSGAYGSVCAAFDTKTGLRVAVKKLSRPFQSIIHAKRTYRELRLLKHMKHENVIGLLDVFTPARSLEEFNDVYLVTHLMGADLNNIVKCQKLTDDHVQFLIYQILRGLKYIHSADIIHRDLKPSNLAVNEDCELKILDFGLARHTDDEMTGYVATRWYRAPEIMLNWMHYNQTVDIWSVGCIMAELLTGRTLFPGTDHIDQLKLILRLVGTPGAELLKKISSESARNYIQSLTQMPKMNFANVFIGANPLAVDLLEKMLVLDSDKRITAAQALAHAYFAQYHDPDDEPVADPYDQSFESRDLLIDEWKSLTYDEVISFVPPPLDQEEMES

Structure (SMILES)	IC50 [1] [nM]	IC50 [2] [nM]
Cc1ccc(C(=O)O)cc1Nc1nc(N(C)CC(C)(C)C)nc(N2CCCN(C)CC2)n1	> 1000	–
Cc1ccc(C(N)=O)cc1Nc1nc(NC[C@@H]2CC[C@H]3C[C@@H]2C3(C)C)nc(N[C@H]2CCNC2)n1	53	1100
CONC(=O)c1ccc(C)c(Nc2nc(N(C)CC(C)(C)C)nc(N3CCCNCC3)n2)c1	52	131
CONC(=O)c1ccc(C)c(Nc2nc(N[C@H]3CCNC3)nc(N(C)CC(C)(C)C)n2)c1	8	16
Cc1ccc(C(=O)NCc2ccccc2)cc1Nc1nc(N[C@H]2CCNC2)nc(N(C)CC(C)(C)C)n1	64	85
Cc1ccc(C(N)=O)cc1Nc1nc(NC[C@@H]2CC[C@H]3C[C@@H]2C3(C)C)nc(N2CCCNCC2)n1	1360	1700
Cc1ccc(C(N)=O)cc1Nc1nc(N[C@H]2CCNC2)nc(N(C)CC2CCCCC2)n1	250	1300
Cc1ccc(C(=O)NC2CCCC2)cc1Nc1nc(N[C@H]2CCNC2)nc(N(C)CC(C)(C)C)n1	100	130
Cc1ccc(C(=O)NC(C)C)cc1Nc1nc(N[C@H]2CCNC2)nc(N(C)CC(C)(C)C)n1	51	150
CCNC(=O)c1ccc(C)c(Nc2nc(N[C@H]3CCNC3)nc(N(C)CC(C)(C)C)n2)c1	31	140
Cc1ccc(C(N)=O)cc1Nc1nc(N[C@H]2CCNC2)nc(N(C)CC(C)c2ccccc2)n1 (stereo partly specified)	84	2600
